How the values were obtained:
[1] = system: Human immunodeficiency virus 1; test: Antiviral activity against Human immunodeficiency virus 1 3B infected in human MT4 cells assessed as inhibition of virus-induced cytopathogenicity after 4 days by MTT assay; type: functional, organism-based; conditions: MT4, 96 h
In short: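 MT-4 cells (1 × 10^4 per well) in RPMI with or without serial compound dilutions, acutely infected with HIV-1 at m.o.i. 0.01 (100 CCID50). After 4-day incubation at 37 °C, protection from virus-induced cytopathogenicity was read as cell viability by MTT. Compounds were made as 100 mM DMSO stocks and diluted in medium.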

[2] = Cytotoxicity against human MT4 cells after 96 hrs by MTT assay; type: cell-based
In short: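 Exponentially growing MT-4 cells seeded at 1 × 10^5 cells/ml in RPMI-1640 with 10 % FBS and penicillin/streptomycin. Incubated at 37 °C, 5 % CO2, with or without serial compound dilutions (100 mM DMSO stocks diluted in medium), run in parallel with the antiviral test. Viability by MTT after 96 h.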

Work on O=c1[nH]c(=O)c2c(-c3ccccc3)c3c(c(-c4ccccc4)c12)c(=O)c1ccccc13 yielded an EC50 [1] greater than 9 µM.
Work on O=c1c2ccccc2c2c(-c3ccccc3)c3c(=O)n(CCCCN4CCN(CCc5ccccc5C(F)(F)F)CC4)c(=O)c3c(-c3ccccc3)c12 yielded a CC50 at 96 h [2] of 9 µM and an EC50 [1] greater than 9 µM.
O=c1c2ccccc2c2c(-c3ccccc3)c3c(=O)n(CCCCN4CCN(c5ccccn5)CC4)c(=O)c3c(-c3ccccc3)c12 gave a CC50 at 96 h [2] greater than 100 µM and an EC50 [1] greater than 100 µM.
For O=c1c2ccccc2c2c(-c3ccccc3)c3c(=O)n(CCCCN4CCN(c5ccccc5F)CC4)c(=O)c3c(-c3ccccc3)c12, the CC50 at 96 h [2] was greater than 100 µM and the EC50 [1] was greater than 100 µM.
O=c1c2ccccc2c2c(-c3ccccc3)c3c(=O)n(CCCCN4CCN(c5ccc(Cl)cc5)CC4)c(=O)c3c(-c3ccccc3)c12 showed a CC50 at 96 h [2] greater than 100 µM and an EC50 [1] greater than 100 µM.
Work on O=c1c2ccccc2c2c(-c3ccccc3)c3c(=O)n(CCCCN4CCN(c5ccc(F)cc5)CC4)c(=O)c3c(-c3ccccc3)c12 yielded a CC50 at 96 h [2] greater than 100 µM and an EC50 [1] greater than 100 µM.
In the case of O=c1c2ccccc2c2c(-c3ccccc3)c3c(=O)n(CCCCN4CCN(c5ccccc5Cl)CC4)c(=O)c3c(-c3ccccc3)c12, the CC50 at 96 h [2] is reported as greater than 100 µM and the EC50 [1] is reported as greater than 100 µM.
O=c1c2ccccc2c2c(-c3ccccc3)c3c(=O)n(CCCCN4CCN(c5ccccc5)CC4)c(=O)c3c(-c3ccccc3)c12 showed a CC50 at 96 h [2] greater than 100 µM and an EC50 [1] greater than 100 µM.
